What was measured:
[1] = In vitro ability to inhibit cholesterol biosynthesis in HepG2 cells in culture from [14C]acetate; type: functional, cell-based
[2] = In vitro ability to inhibit cholesterol biosynthesis in HepG2 cells in culture from [14C]mevalonate.; type: functional, cell-based
Summary of the method: (§1)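 Hep-G2 cells grown in DMEM with 10% fetal calf serum to subconfluence, then 48 h in DMEM plus 2% Ultroser G. Pretreated 1 h with compound or vehicle (DMSO 0.1%), then [14C]mevalonate (1 μCi/mL) for 4 h. Cells lysed in KOH and saponified in ethanolic KOH at 75 °C for 1 h. Nonsaponifiable lipids separated by TLC. IC50 derived from % [14C]cholesterol versus control cells.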

[3] = In vivo ability to inhibit cholesterol biosynthesis from [14C]acetate after a single oral administration in female rats.; type: functional; conditions: Rattus norvegicus
Summary of the method: (§2)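 Female SD rats (60–80 g) kept 11 days on a reversed light cycle with free access to food and water. Single oral dose at 9:00 a.m., suspended in water with 2% DMSO and 5% Tween 80 (1 mL/100 g). [14C]acetate given i.p. at 80 μCi/kg 1 h later. Liver taken after a further 1 h, saponified, and [14C]cholesterol analysed by TLC against controls. Mean ED50 from at least two experiments.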

[4] = tested on: HepG2; experiment: In vitro ability to inhibit cholesterol biosynthesis in HepG2 cells in culture from [14C]acetate.; type: functional, cell-based; conditions: Homo sapiens
[5] = tested on: HepG2; experiment: In vitro ability to inhibit cholesterol biosynthesis in HepG2 cells in culture from [14C]mevalonate; type: functional, cell-based; conditions: Homo sapiens; summary of the method: as §1
[6] = tested on: Rattus norvegicus; experiment: In vivo ability to inhibit cholesterol biosynthesis from [14C]acetate after a single oral administration in female rats; type: functional; summary of the method: as §2

SMILES	IC50 [2]	ED50 [3]	also measured
CCN(C/C=C/C#CC(C)(C)C)Cc1cccc(OC[Si](C)(C)c2ccccc2C#N)c1	80 nM	7 mg/kg	IC50 [1]: 80 nM
CCN(CC#CC#CC(C)(C)OC)Cc1cccc(OC[Si](C)(C)c2ccccc2C)c1	290 nM	1.8 mg/kg	IC50 [4]: 120 nM
C=Cc1ccc([Si](C)(C)COc2cccc(CN(CC)C/C=C/C#CC(C)(C)C)c2)cc1	1320 nM	> 40 mg/kg	
CCN(C/C=C/C#CC(C)(C)C)Cc1cccc(OC[Si](C)(C)c2cccc(C)c2)c1	> 10000 nM		
CCN(C/C=C/C#CC(C)(C)C)Cc1cccc(OC[Si](C)(C)c2ccc(S)cc2)c1	10000 nM		
CCN(C/C=C/C#CC(C)(C)C)Cc1cccc(OC[Si](C)(C)Cc2ccccc2)c1	> 10000 nM	> 40 mg/kg	
CCN(C/C=C/C#CC(C)(C)C)Cc1cccc(OC[Si](C)(C)c2ccccc2C)c1	120 nM	3.8 mg/kg	IC50 [4]: 150 nM
CCN(C/C=C/C#CC(C)(C)C)Cc1cccc(OC[Si](C)(C)c2ccc(C(N)=O)cc2)c1	1000 nM		
CCN(C/C=C/C#CC(C)(C)C)Cc1cccc(OC[Si](C)(C)c2ccc(SC)cc2)c1	> 10000 nM		
CCN(C/C=C/C#CC(C)(C)C)Cc1cccc(OC[Si](C)(C)CCc2ccccc2)c1	> 10000 nM		
CCN(C/C=C/C#CC(C)(C)C)Cc1cccc(OC[Si](C)(C)c2ccc(C)cc2)c1	5000 nM		
CCN(C/C=C/C#CC(C)(C)C)Cc1cccc(OC[Si](C)(C)c2ccc(OC)cc2)c1	> 10000 nM		
CCN(C/C=C/C#CC(C)(C)C)Cc1cccc(OC[Si](C)(C)c2ccccc2OC)c1	5000 nM	> 40 mg/kg	
CCN(C/C=C/C#CC(C)(C)C)Cc1cccc(OC[Si](C)(C)c2ccc(C#N)cc2)c1	60 nM	> 40 mg/kg	IC50 [4]: 70 nM
CCN(C/C=C/C#CC(C)(C)C)Cc1cccc(OCc2cc(-c3ccsc3)cs2)c1			IC50 [5]: 20 nM; ED50 [6]: 2.5 mg/kg
CCN(C/C=C/C#CC(C)(C)C)Cc1cccc(OC[Si](C)(C)c2ccc(Cl)cc2)c1	> 10000 nM	> 40 mg/kg	
CCN(CC#CC#CC(C)(C)C)Cc1cccc(OC[Si](C)(C)c2ccccc2C)c1	780 nM	5 mg/kg	
CCN(C/C=C/C#CC(C)(C)C)Cc1cccc(OC[Si](C)(C)c2ccc(C=O)cc2)c1	140 nM	20 mg/kg	IC50 [1]: 150 nM
CCN(C/C=C/C#CC(C)(C)C)Cc1cccc(OC[Si](C)(C)c2ccc(F)cc2)c1	5000 nM	> 40 mg/kg	
CCN(C/C=C/C#CC(C)(C)C)Cc1cccc(OC[Si](C)(C)c2ccccc2C(F)(F)F)c1	1480 nM	20 mg/kg	
CCN(C/C=C/C#CC(C)(C)C)Cc1cccc(OC[Si](C)(C)c2ccc(Br)cc2)c1	> 10000 nM	> 40 mg/kg	
CCN(C/C=C/C#CC(C)(C)C)Cc1cccc(OC[Si](C)(C)c2ccccc2)c1	500 nM	20 mg/kg	IC50 [1]: 800 nM
CC[C@H](C)C(=O)O[C@H]1C[C@H](O)C=C2C=C[C@H](C)[C@H](CC[C@@H](O)C[C@@H](O)CC(=O)O)[C@H]21 [PRAVASTATIN]			IC50 [5]: […]; IC50 [1]: 430 nM; ED50 [6]: 0.9 mg/kg
